Source: PubChem BioAssay AID2692 (The Scripps Research Institute Molecular Screening Center, 2010)
The source made the active and inactive calls. How the calls were made is not given here.

Test system: transient receptor potential cation channel subfamily N member 1 (TRPN1/NompC), zebrafish
Test: zebrafish TRPN1 channel activation, late-stage follow-up, selectivity assay for TRPML3 selective agonist project, whole-cell patch clamp, HEK293 (AID 2692)
Settings: at 10 µM
Method in brief: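 Test system – HEK293 cells expressing the TRPN1 ion channel · Medium – NaCl bath with 100 µM 2-APB, CsCl/BAPTA pipette · Schedule – 10 ms steps, holding potential +10 mV · Measured by – whole-cell patch clamp, 20 mV steps −200 to +100 mV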

## CCOc1ccc(S(=O)(=O)N2CCCCCC2)c2ccccc12
  current density at -80 mV: -0.003 nA/pF (inactive)

## Cc1ccc(S(=O)(=O)n2nccc2-c2c(-c3ccc(Cl)cc3)noc2C)cc1
  current density at -80 mV: -0.004 nA/pF (inactive)

## CC1CCN(S(=O)(=O)c2ccc(C(C)C)cc2)CC1
  current density at -80 mV: -0.003 nA/pF (inactive)
